An excerpt weighted towards active compounds, which were near 3.1% of everything screened.
Cneo AK release: causes C. neoformans cell lysis; adenylate kinase release luminescence, 4 h; normalised: neutral wells 0, clomiphene wells 100; lysis activity, % at 15 µM; actives 0.2% (n = 360,000); AID 651654;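 active = mean lysis activity across replicates of at least 80%, whatever share of replicates individually reach that level; inactive = mean lysis activity below 80%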
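Assay system: log-phase C. neoformans yeast / Quantity: yeast cell density of 5 × 10^6 cells/mL / Medium: fresh YPD growth medium / Compound: single dose / Timing: static 4 h at 37 °C with compound, 1 h detection / Measured by: adenylate kinase release luminescence / Read-out: lysis from increased AK signal / Benchmarks: Clomiphene as positive lysis control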
miR122 inh: inhibitors of miR-122 in Huh7 cells | activation (reporter increase), % at 12.5 µM | actives 0.3% (n = 340,000) | Huh7 miR-122 Renilla luciferase sensor, 48 h; neutral wells = 0, positive control = 100 | AID 602342;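 active = mean replicate activation score at least 90 and every replicate individually at or above 90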;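 also: higher luciferase means less miR-122 activity so hits act as miR-122 inhibitors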
F508del corr: CFTR F508del correction in bronchial cells; CFBE cells, YFP halide quenching; stimulated with forskolin plus potentiator P3; % fluorescence drop versus neutral controls; activity (quench increase), % at 7.58 µM; actives 0.36% (n = 350,000);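 active = mean added fluorescence quench of at least 8% versus neutral control, with both replicates also reaching 8%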;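 also: cells transiently co-express mutant CFTR-F508del with the halide-sensitive YFP; corrector assay measuring rescue of mutant channel to the surface after 24 h compound exposure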
Ecoli rRNA inh: inhibitors of bacterial rRNA selective over humanized ribosomes; AID 720706; GFP signal change (wild-type ribosome), % (test concentration not listed); E. coli WT GFP vs humanized-ribosome RFP mutants, fluorescence, 24 h; stronger effect = lower value; DMSO median 0, no signal -100; actives 1.6% (n = 350,000);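 active = significant combined selectivity score with lowered wild-type GFP, culture density cut under 30%, mutant RFP and density less affected; inactive = any of these conditions unmet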
INS-1E GSIS act: primary screen for activators of insulin secretion dependent on glucose, INS-1E cells, GLuc reporter luminescence | activation, % at 16.6 µM | INS-1E GLuc reporter insulin secretion, 2-3 h | AID 743287 | actives 0.61% (n = 370,000);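 active = lowest replicate activation of at least 40%, so every replicate reaches that level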
Env fusion inh: blocks HIV Env-driven cell-cell fusion | inhibition, % at 12.3 µM | actives 1.1% (n = 360,000) | HeLa-JRFL Env/CEM21 cell fusion, luciferase;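 active = mean replicate inhibition score of at least 50 and every replicate individually at or above 50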
Large screens that a line does not name were inactive; [ ] = dose if it differs, or a comment.

CC(C)(C)NS(=O)(=O)c1ccc(NC(=S)NC(=O)C2CC2)cc1	miR122 inh 196
CCOC(=O)c1ccc(-n2[nH]c(-c3ccccc3)cc2=O)cc1	Env fusion inh 58 (no result: F508del corr, Ecoli rRNA inh, INS-1E GSIS act)
O=C(NCCc1ccccc1)C(=O)Nc1nccs1	none (no result: Cneo AK release, F508del corr, Ecoli rRNA inh)
C[C@H](CO)N1C[C@H](C)[C@@H](CN(C)S(=O)(=O)c2ccc(F)cc2)Oc2ccc(NC(=O)Nc3ccc(C(F)(F)F)cc3)cc2CC1=O	Env fusion inh 101[16.7 µM] (no result: Cneo AK release)
CN1[C@@H]2Cn3c(cccc3=O)[C@H]1[C@@H](C(=O)NCC1CCCCC1)[C@@H]2CO	none (no result: Env fusion inh)
CS(=O)(=O)N1[C@@H]2c3cccc(=O)n3C[C@H]1[C@H](CO)[C@H]2C(=O)NCc1ccccc1	none (no result: miR122 inh, F508del corr)
CC(NC(=O)Cc1cccs1)C(c1cccs1)N1CCN(c2ccccc2)CC1 (centres undefined)	none (no result: F508del corr, Ecoli rRNA inh, INS-1E GSIS act, Env fusion inh)
CCOC(=O)C1=C(C)N(c2ccccc2)C(=O)/C1=C\c1cccs1	INS-1E GSIS act 88 (no result: F508del corr, Ecoli rRNA inh)
COC(=O)C1=C(C)NC(=S)NC1c1cccc(OC)c1 (centres undefined)	INS-1E GSIS act 43.8 (no result: Cneo AK release, miR122 inh)
C[C@H]1CCCCO[C@@H](CN(C)C(=O)CCCN(C)C)[C@@H](C)CN([C@@H](C)CO)C(=O)c2cc(NC(=O)Cc3ccccc3)ccc2O1	none
COc1ccc([Si](C)(C)[C@@H]2[C@@H](CCO)O[C@]3(C(=O)N(Cc4ccccc4)c4ccc(N5C(=O)c6cccc7cccc5c67)cc43)[C@H]2C)cc1	Env fusion inh 64[16.7 µM] (no result: miR122 inh, Ecoli rRNA inh, INS-1E GSIS act)
C[C@@H]1CN([C@H](C)CO)C(=O)c2cccc(NC(=O)C3CC3)c2O[C@H]1CN(C)C	none
O=C(CCN1CCCCC1)N[C@@H]1CC[C@H](CCn2cc(-c3ccccc3)nn2)O[C@H]1CO	none (no result: miR122 inh)
CC(=O)N1[C@@H](CO)[C@@H](c2ccccc2)C12CN(C(=O)c1cnccn1)C2	none (no result: Cneo AK release, miR122 inh, Env fusion inh)
O=C(CSc1nc(=O)n2ccccc2n1)Nc1cccc2ccccc12	Env fusion inh inconclusive (no result: Cneo AK release)
COc1cc(OC)c2c(c1)OC(=O)CC2c1ccc(C)cc1 (centres undefined)	none (no result: miR122 inh)
Oc1cccc2ccc(Nc3ccccn3)nc12	Env fusion inh 60 (no result: F508del corr, Ecoli rRNA inh, INS-1E GSIS act)
CN(C)CCNC(=O)c1cccc2nc3c(ccc4ccccc43)nc12	F508del corr 19 (no result: Cneo AK release)
O=C(c1cccc(C(=O)N2CCN(Cc3ccccc3)CC2)c1)N1CCN(Cc2ccccc2)CC1	none (no result: F508del corr, Ecoli rRNA inh, Env fusion inh)
C(=N\n1cnnc1)/c1ccc(N2CCOCC2)cc1	none (no result: F508del corr, Ecoli rRNA inh, INS-1E GSIS act)
CN1C(=O)c2cc(NC(=O)NC3CCCC3)ccc2OC[C@H]2O[C@@H](CC(=O)O)CC[C@H]21	miR122 inh 138[16.7 µM] (no result: Env fusion inh)
COCCCNC(=O)C[C@H]1C[C@@]2(C(=O)OC)C(=C[C@H](C(C)(C)C)O[C@@H]2C)N(CCC2=CCCCC2)C1=O	Env fusion inh 59.8 (no result: Cneo AK release, miR122 inh, INS-1E GSIS act)
CO[C@@H]1CC[C@@H]2CCN(C)C(=O)[C@@H](C)CN(C)C(=O)c3cc(C#N)ccc3OC[C@H]1O2	none (no result: miR122 inh, F508del corr)
CN(C)CCNC(=O)c1cccc2[nH]c(-c3ccncc3)nc12	none (no result: Cneo AK release)
C[C@@H]1CCCCO[C@H](CN(C)S(=O)(=O)c2cn(C)cn2)[C@@H](C)CN([C@@H](C)CO)C(=O)c2cc(NC(=O)Cc3ccccc3)ccc2O1	none
O=C(c1cccc(Cl)c1)N1CCC(=O)N([C@H](COCc2ccccc2)Cc2ccccc2)CC1	none (no result: Cneo AK release, miR122 inh)
C[C@@H]1CN([C@@H](C)CO)C(=O)c2cc(NC(=O)Cn3cnnn3)ccc2O[C@@H]1CN(C)C(=O)Nc1ccccc1	none
Fc1cccc(CCN2C(=S)NC[C@@H]2Cc2ccccc2)c1	Cneo AK release 142.4 (no result: miR122 inh)
CCCc1c(C)c2ccc(OCC(C)=O)cc2oc1=O	INS-1E GSIS act 51 (no result: F508del corr, Ecoli rRNA inh, Env fusion inh)
CC(=O)Nc1ccc(NS(=O)(=O)c2ccc(-c3cnc(C4CC4)o3)cc2)cc1	none
Cc1cccc(S(=O)(=O)N2CCCCN3[C@@H](CO)[C@@H](c4ccc(C#CC(C)C)cc4)[C@@H]3C2)c1	INS-1E GSIS act 56.7 (no result: Env fusion inh)
CC(=O)c1c(C)oc2ccc(NS(=O)(=O)c3ccc(O)c(C(=O)O)c3)cc12	none (no result: miR122 inh, F508del corr, Ecoli rRNA inh, INS-1E GSIS act, Env fusion inh)
Cc1ccc(S(=O)(=O)Nc2ccc3c(c2)C(=O)N([C@H](C)CO)C[C@@H](C)[C@@H](CN(C)C(=O)Nc2ccc4c(c2)OCO4)O3)cc1	none (no result: Cneo AK release)
COC(=O)[C@]12C[C@H](CC(=O)NCC3CCCCC3)C(=O)N(CCC3=CCCCC3)C1=C[C@H](C(C)(C)C)O[C@@H]2C	Env fusion inh 70.9 (no result: Cneo AK release, miR122 inh)
S=C(NCCc1ccccc1)N/N=C/c1ccc(Cl)cc1	Ecoli rRNA inh -27.6 (no result: Cneo AK release, miR122 inh)
CC(NCc1ccc(S(N)(=O)=O)cc1)C(=O)Nc1cc([N+](=O)[O-])ccc1Cl (centres undefined)	Ecoli rRNA inh -21
CN(C)CCn1c(=O)n(-c2cccc(Cl)c2)c(=O)c2c3c(sc21)CCCCC3	Env fusion inh 130 (no result: Cneo AK release, miR122 inh)
COc1ccc(NC(=O)Nc2ccc3c(c2)CC(=O)N([C@@H](C)CO)C[C@H](C)[C@H](CN(C)S(=O)(=O)c2cccs2)O3)cc1	Env fusion inh 75[16.7 µM]
O=C(c1cccc(F)c1)N1CC[C@@H]2[C@H](CO)Nc3ccc(C#Cc4ccc(F)cc4)cc3[C@@H]21	none (no result: Env fusion inh)
COc1cc(-c2cccc([C@H]3[C@@H]4C=CC[C@@H](C)[C@@H]4C(=O)N3Cc3ccccc3)c2)cc(OC)c1OC	Env fusion inh 47
Cc1ccc(S(=O)(=O)N(C)C[C@@H]2Oc3c(NC(=O)CCCCCC(=O)Nc4ccccc4N)cccc3C(=O)N([C@H](C)CO)C[C@@H]2C)cc1	none (no result: Cneo AK release, miR122 inh, Env fusion inh)
COc1ccc(NC(=O)Nc2ccc3c(c2)CC(=O)N([C@H](C)CO)C[C@H](C)[C@@H](CN(C)S(=O)(=O)c2cccs2)O3)cc1	none
C[C@H](CO)N1C[C@H](C)[C@@H](CN(C)CC2CCCC2)Oc2ncc(-c3ccc(C#N)cc3)cc2C1=O	none
C[C@@H]1CN([C@@H](C)CO)C(=O)c2cc(NS(=O)(=O)c3ccc(Cl)cc3)ccc2O[C@@H]1CN(C)S(C)(=O)=O	none (no result: Cneo AK release)
CCOC(=O)c1ccccc1NC(=O)COC(=O)CCCOc1ccccc1	INS-1E GSIS act 56 (no result: Cneo AK release, miR122 inh)
C[C@@H]1CN([C@H](C)CO)C(=O)c2cccc(NC(=O)c3nc4ccccc4s3)c2O[C@H]1CN(C)S(=O)(=O)c1cccs1	none
O=S(=O)(NC1CCc2ccccc21)c1ccc(S(=O)(=O)N2CCCC2)cc1 (centres undefined)	Ecoli rRNA inh -29 (no result: Cneo AK release, miR122 inh, Env fusion inh)
C[C@H]1CN([C@@H](C)CO)C(=O)c2cc(NC(=O)Nc3ccc(F)cc3)ccc2O[C@@H]1CN(C)C(=O)Nc1ccccc1	none
Cc1cc(Br)c(OCc2ccc(C(=O)N/N=C/c3ccc[nH]3)cc2)c(Br)c1	Env fusion inh 91
CN(C)c1ccc2c(c1)[C@@H]1C[C@@H](CC(=O)NCc3ccc(Oc4ccccc4)cc3)O[C@@H](CO)[C@@H]1O2	miR122 inh 96[16.7 µM]
COc1ccc(C2CC(c3cccs3)=NN2C(=O)CCl)cc1OC (centres undefined)	Env fusion inh 62
O=C(C1CC1)N1CCCCN2[C@H](C1)[C@H](c1ccc(C#CC3CCCC3)cc1)[C@@H]2CO	none (no result: Env fusion inh)
O=C(Nc1nc2c(s1)CCc1ccccc1-2)c1ccco1	miR122 inh 98 (no result: F508del corr, Ecoli rRNA inh, INS-1E GSIS act)
O=C(Nc1cccc(-c2cn3ccccc3n2)c1)c1ccccc1	Ecoli rRNA inh -32 (no result: Cneo AK release, miR122 inh)
